In ChEMBL document CHEMBL1123914, “6-Methylergoline-8-carboxylic acid esters as serotonin antagonists: N1-substituent effects on 5HT2 receptor affinity” (J Med Chem, 1987):

Tests used:
[1] = target: T1, Serotonin 2 (5-HT2) receptor (Rattus norvegicus) (UniProt P30994+P08909+P14842); experiment: Affinity towards 5-hydroxytryptamine 2 receptor by measuring its ability to antagonize serotonin-induced contractions in the rat jugular vein.
Outline: (§1)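 Rat external jugular vein rings, cannulated and mounted between two L-shaped needles on a force transducer in Krebs bicarbonate buffer. Tissues equilibrated 1–2 h. After control cumulative serotonin contraction curves, vessels were incubated with antagonist for 1 h and the serotonin curves repeated. K_B = [B]/(dose ratio − 1), where dose ratio is agonist ED50 with antagonist over control ED50. Reported as −log K_B.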

[2] = target: T1, Serotonin 2 (5-HT2) receptor (Rattus norvegicus); experiment: Affinity towards 5-hydroxytryptamine 2 receptor by measuring its ability to antagonize serotonin-induced contractions in the rat jugular vein; no appreciable 5-HT2 receptor affinity; outline: as §1

T1 sequence (P08909 whole entry, looked up): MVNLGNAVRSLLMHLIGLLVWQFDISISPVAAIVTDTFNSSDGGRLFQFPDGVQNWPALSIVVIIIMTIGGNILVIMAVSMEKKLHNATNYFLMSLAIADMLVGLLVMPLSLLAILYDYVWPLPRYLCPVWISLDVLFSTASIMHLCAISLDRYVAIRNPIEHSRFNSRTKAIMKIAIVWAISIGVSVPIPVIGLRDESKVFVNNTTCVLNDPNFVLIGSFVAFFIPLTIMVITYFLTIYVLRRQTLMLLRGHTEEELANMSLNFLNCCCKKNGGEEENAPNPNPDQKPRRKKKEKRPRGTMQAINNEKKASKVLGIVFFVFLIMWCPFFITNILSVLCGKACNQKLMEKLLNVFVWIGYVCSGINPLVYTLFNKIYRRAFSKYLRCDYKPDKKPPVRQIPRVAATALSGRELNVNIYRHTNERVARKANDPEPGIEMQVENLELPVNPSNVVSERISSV
T1 sequence (P14842 whole entry, looked up): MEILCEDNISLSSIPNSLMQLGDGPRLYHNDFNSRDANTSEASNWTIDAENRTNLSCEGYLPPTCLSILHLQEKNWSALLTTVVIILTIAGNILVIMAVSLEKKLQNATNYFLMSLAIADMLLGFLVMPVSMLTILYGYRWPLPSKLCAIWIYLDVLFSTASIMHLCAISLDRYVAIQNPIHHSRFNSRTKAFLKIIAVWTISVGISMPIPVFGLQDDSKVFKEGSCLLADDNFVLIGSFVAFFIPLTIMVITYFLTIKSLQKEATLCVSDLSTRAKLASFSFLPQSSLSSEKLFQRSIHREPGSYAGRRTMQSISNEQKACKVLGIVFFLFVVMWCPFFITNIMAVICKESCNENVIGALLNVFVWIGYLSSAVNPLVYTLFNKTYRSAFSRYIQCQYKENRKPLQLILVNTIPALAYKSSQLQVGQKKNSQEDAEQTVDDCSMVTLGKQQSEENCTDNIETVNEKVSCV
T1 sequence (P30994 whole entry, looked up): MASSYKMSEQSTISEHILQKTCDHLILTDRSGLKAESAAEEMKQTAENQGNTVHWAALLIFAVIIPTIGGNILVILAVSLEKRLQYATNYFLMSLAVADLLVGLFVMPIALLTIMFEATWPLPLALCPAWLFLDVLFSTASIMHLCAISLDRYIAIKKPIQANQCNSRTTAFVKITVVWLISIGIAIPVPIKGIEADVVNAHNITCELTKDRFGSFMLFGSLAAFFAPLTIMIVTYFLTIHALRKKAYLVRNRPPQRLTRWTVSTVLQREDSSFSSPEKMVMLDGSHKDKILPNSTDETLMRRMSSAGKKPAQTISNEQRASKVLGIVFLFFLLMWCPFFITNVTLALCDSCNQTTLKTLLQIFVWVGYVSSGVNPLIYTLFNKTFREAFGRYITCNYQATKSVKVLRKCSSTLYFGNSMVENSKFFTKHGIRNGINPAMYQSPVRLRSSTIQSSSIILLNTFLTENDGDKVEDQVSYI

| Structure (SMILES) | -Log KB [1] | -Log KB [2] |
| --- | --- | --- |
| COC(=O)C1CC2c3cccc4[nH]cc(c34)CC2N(C)C1 (stereo not given) | 8.1 | – |
| COC(=O)C1CC2c3cccc4c3c(cn4C)CC2N(C)C1 (stereo not given) | 8.23 | – |
| CCC(CC)n1cc2c3c(cccc31)C1CC(C(=O)OC(C)C(C)O)CN(C)C1C2 (stereo not given) | – | < 7 |
| CCCn1cc2c3c(cccc31)C1CC(C(=O)OC)CN(C)C1C2 (stereo not given) | 7.72 | – |
| C=CCn1cc2c3c(cccc31)C1CC(C(=O)OCCO)CN(C)C1C2 (stereo not given) | 8.17 | – |
| CC(O)C(C)OC(=O)C1CC2c3cccc4[nH]cc(c34)CC2N(C)C1 (stereo not given) | 8.42 | – |
| CC(O)C(C)OC(=O)C1CC2c3cccc4c3c(cn4C3CCCC3)CC2N(C)C1 (stereo not given) | – | < 7 |
| CC(O)C(C)OC(=O)C1CC2c3cccc4c3c(cn4Cc3ccccc3)CC2N(C)C1 (stereo not given) | 7.37 | – |
| COC(=O)C1CC2c3cccc4c3c(cn4CC(C)C)CC2N(C)C1 (stereo not given) | 7.57 | – |
| CC(C)n1cc2c3c(cccc31)C1CC(C(=O)OCCO)CN(C)C1C2 (stereo not given) | 9.13 | – |
| CC(O)C(C)OC(=O)C1CC2c3cccc4c3c(cn4C)CC2N(C)C1 (stereo not given) | 9.26 | – |
| C=CCn1cc2c3c(cccc31)C1CC(C(=O)OC)CN(C)C1C2 (stereo not given) | 7.89 | – |
| CCc1c(C)n(C)c2ccc(N(C)C)cc12 | 6.51 | – |
| CCn1cc2c3c(cccc31)C1CC(C(=O)OC(C)C(C)O)CN(C)C1C2 (stereo not given) | 8.9 | – |
| CCCCCCCCn1cc2c3c(cccc31)C1CC(C(=O)OC(C)C(C)O)CN(C)C1C2 (stereo not given) | < 7 | – |
| CCc1c(C)n(C(C)C)c2ccc(N(C)C)cc12 | 7.28 | – |
| CC(O)C(C)OC(=O)C1CC2c3cccc4c3c(cn4C3CCCCCC3)CC2N(C)C1 (stereo not given) | 7.45 | – |
| CCn1cc2c3c(cccc31)C1CC(C(=O)OC)CN(C)C1C2 (stereo not given) | 8.12 | – |
| CC(O)C(C)OC(=O)C1CC2c3cccc4c3c(cn4C(C)C)CC2N(C)C1 (stereo not given) | 9.76 | – |
| CC(C)Cn1cc2c3c(cccc31)C1CC(C(=O)OCCO)CN(C)C1C2 (stereo not given) | 7.42 | – |
| CCc1c(C)[nH]c2ccc(N(C)C)cc12 | 4.93 | – |
| CN1CC(C(=O)OCCO)CC2c3cccc4[nH]cc(c34)CC21 (stereo not given) | 7.62 | – |
| CN1CC(C(=O)OCCO)CC2c3cccc4c3c(cn4C)CC21 (stereo not given) | 8.63 | – |
| CN1CC(C(=O)OCCO)CC2c3cccc4c3c(cn4Cc3ccccc3)CC21 (stereo not given) | 8.12 | – |
| CCc1c(C)n(CC)c2ccc(N(C)C)cc12 | 6.45 | – |
| CC(C)Cn1cc2c3c(cccc31)C1CC(C(=O)OC(C)C(C)O)CN(C)C1C2 (stereo not given) | 7.53 | – |
| COC(=O)C1CC2c3cccc4c3c(cn4Cc3ccccc3)CC2N(C)C1 (stereo not given) | 7.64 | – |
| CCCn1cc2c3c(cccc31)C1CC(C(=O)OC(C)C(C)O)CN(C)C1C2 (stereo not given) | 8.34 | – |
| CCC(CC)n1cc2c3c(cccc31)C1CC(C(=O)OC)CN(C)C1C2 (stereo not given) | – | < 7 |
| COC(=O)C1CC2c3cccc4c3c(cn4C(C)C)CC2N(C)C1 (stereo not given) | 8.29 | – |
